Compound activity: PubChem BioAssay, several laboratories
D1 allo mod = allosteric modulators of human D1 dopamine receptor; P21728; HEK293 D1, CRE-luciferase, dopamine EC30 potentiation; actives deviate in either direction; B-score at 10 µM; 58,000 tested, 5.9% active; AID 641;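 active means luminescence count or its row- and column-corrected plate score outside the 99.7% band of the plate's sample wells, on either side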
M1 antag = antagonists of rat M1 muscarinic receptor. AID 628. B-score at 10 µM. P08482. 64,000 tested, 3.4% active. CHO-M1 cells, Fluo-4 calcium, ACh EC80 antagonist mode; active compounds read low;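 active means calcium fluorescence response, raw or row-and-column corrected B-score, differing from the plate sample mean either way at a set confidence level, mostly lower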
Target sequence (P08482 whole entry, looked up): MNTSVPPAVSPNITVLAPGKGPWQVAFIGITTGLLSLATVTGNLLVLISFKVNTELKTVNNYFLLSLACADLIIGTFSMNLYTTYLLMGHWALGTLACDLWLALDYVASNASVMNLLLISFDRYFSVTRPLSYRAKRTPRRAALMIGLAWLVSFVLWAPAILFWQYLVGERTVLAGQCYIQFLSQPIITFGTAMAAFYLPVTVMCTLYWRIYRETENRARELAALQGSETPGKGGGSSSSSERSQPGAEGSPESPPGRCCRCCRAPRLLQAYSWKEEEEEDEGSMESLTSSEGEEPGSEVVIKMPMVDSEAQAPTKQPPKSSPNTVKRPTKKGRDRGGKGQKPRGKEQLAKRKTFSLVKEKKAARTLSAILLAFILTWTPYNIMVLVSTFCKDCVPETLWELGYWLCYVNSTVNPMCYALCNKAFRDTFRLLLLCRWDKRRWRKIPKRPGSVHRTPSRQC
Htt clearance = mutant huntingtin protein clearance; inhibition, % at 1.5 µM; HeLa Exon1htt(103Q)mCFP, aggregate imaging; zero = plate's median compound well; 47,000 tested, 0.42% active; AID 853;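 active means inhibition of aggregate fluorescence above about 70%, also judged a hit by eye on the cell image, limit read from the data, passing the limit was not always enough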;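 further: cells exposed to compound for three days before fixation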
SF-1 act = activates the human nuclear receptor SF-1 | Q13285 | CHO-K1 Gal4-SF-1 LBD luciferase reporter; % increase over DMSO SF-1-specific signal | activation, % at 10 µM | 65,000 tested, 1.9% active | AID 522;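 active means activation above the mean activation of all tested compounds plus 3 SD, cut at about 50% in these data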
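Assay system – CHO-K1 cells with Gal4–hSF-1 LBD chimera plus Gal4-driven luciferase · Quantity – 4,000 cells per well · Times – compound added 1 h post-seeding, 20 h exposure at 37 °C, 5% CO2 · Measured by – luciferase light emission · Benchmarks – DMSO and mock-transfected background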
RORa activator = activators of human nuclear receptor RORA; P35398; activation, % at 10 µM; AID 560; CHO-K1 Gal4-RORA LBD luciferase reporter, luminescence; percent increase over mock-subtracted basal signal; 65,000 tested, 1.5% active;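 active means activation above the mean of all tested compounds plus 3 SD, cut at about 49% in these data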;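 further: 0% = DMSO-treated RORA cells and 100% = added signal equal to DMSO minus mock-transfected cells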
M1 ag = M1 muscarinic receptor agonism | CHO-M1 cells, Fluo-4 calcium fluorescence, agonist mode; active compounds read high | B-score at 10 µM | 64,000 tested, 3% active | AID 626;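 active means fluorescence rise, raw or as B-score row- and column-corrected plate score, outside the 99.7% band of its plate's samples, either direction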
D1 PAM confirm = D1 receptor (human) allosteric modulation, confirmed; HEK293 D1 CRE-luciferase, dopamine EC30 potentiation; active compounds read high; shares compounds with D1 allo mod; AID 642; 2,200 tested, 88% active; luminescence at 10 µM;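 active means luminescence in either of two replicates above the same-plate mean plus 3 SD of the low-dose dopamine control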
D1 ag no DA = activates D1 CRE-luciferase signal without dopamine present. shares compounds with D1 allo mod. luminescence at 10 µM. HEK293 D1 CRE-luciferase, luminescence, no dopamine; active compounds read high. 1,900 tested, 0.8% active. AID 646; in the data active means luminescence above about 3900
Isoprot counter = counter-screen for D1 modulators: isoproterenol response in HEK293 cells. shares compounds with D1 allo mod. HEK293 D1 CRE-luciferase, isoproterenol EC30 counter-screen. calls only at 10 µM. 2,200 tested, 63% active. AID 647;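 active means luminescence in either replicate above plate mean of wells with a partly effective reference agonist dose plus 3 SD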;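 further: isoproterenol raises cAMP through native beta-adrenoceptor Gs so signal bypasses D1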
Numbers without * were called inactive; i = inactive; · = not tested or not shown; + = active, no number. A selection: hits, their analogues and other compounds. The true share with any hit is near 11%.

SMILES	D1 allo mod	M1 antag	Htt clearance	SF-1 act	RORa activator	M1 ag	D1 PAM confirm	D1 ag no DA	Isoprot counter
COc1ccc(-c2c3c(=O)n(C)c(=O)n(C)c3cn2-c2cc(OC)ccc2OC)cc1	6.01*	-1.56	-40.9	-3.4	-9.6	-0.972	8244*	1200	+
N#CC1(c2ccccc2)CCCN1C(=O)c1ccc(Br)o1 (stereo unspecified)	0.068	0.74	·	8.7	7.0	0.201	·	·	·
Cc1nc2nc(-c3ccc(Cl)cc3)nn2c(C)c1Cl	·	·	-43.7	·	·	·	·	·	·
COc1ccc(CN(Cc2cccnc2)S(=O)(=O)c2ccc(-n3cnnn3)c(C)c2)cc1OC	3.7*	-0.369	51.2	-13.0	0.7	-0.0402	7956*	1480	i
O=C(CSc1nnc(-c2c[nH]c3ccccc23)o1)N1c2ccccc2CCc2ccccc21	-0.721	-0.221	·	-3.5	-2.4	0.607	·	·	·
COc1ncnc2c1N[C@@](C)(O)c1c(F)c(F)c(F)c(F)c1S2	5.72*	0.253	·	-5.7	11.5	1.71	8300*	1556	i
Cc1ccc(S(=O)(=O)N2CC3CCC2C3)cc1 (stereo unspecified)	4.37*	0.959	18.0	-9.9	16.6	0.876	6724*	·	i
COc1ccc(-c2csc(NC(C)=O)n2)cc1OC	6.07*	0.0485	14.5	-4.9	0.2	0.504	10116*	1664	+
COC(=O)CSc1nc2sc(C)c(C)c2c(=O)n1C	6.11*	-0.186	33.6	7.4	-5.2	0.201	7584*	848	+
CCOC(=O)c1sc(C)c2c1NC(C)(c1ccccc1)NC2=O (stereo unspecified)	·	·	-43.9	·	·	·	·	·	·
c1ccc(Cn2nnc3c(N4CCCCCC4)ncnc32)cc1	6.37*	-0.195	·	-5.0	2.9	0.0939	7556*	1448	+
c1ccc(-c2ccc(OCCCn3cncn3)cc2)cc1	·	-0.0539	12.3	24.5	12.6	-0.148	·	·	·
COC(=O)C(C)Sc1nnc2n(-c3cccc(C)c3)c(=O)c3c4c(sc3n12)CCCC4 (stereo unspecified)	9.25*	-0.34	·	3.1	10.9	-1.15	16844*	1688	+
COc1ccc(Nc2nc(N)nc(CSc3n[nH]c(-c4ccccc4)n3)n2)cc1	5.03*	-0.681	26.0	9.9	-0.5	0.431	6616*	1264	+
Cc1cccc(CCNS(=O)(=O)c2cnc[nH]2)c1	4.43*	-0.249	·	12.4	6.7	0.0308	5408	1484	i
O=c1c2cc3ccccc3n2cnn1Cc1ccccc1F	3.1*	-0.334	·	12.8	8.1	1.49	21084*	1636	+
c1ccc(Cn2nnc3c(N4CCc5ccccc54)ncnc32)cc1	2.98*	0.291	·	11.3	-17.9	1.47	6044*	1608	i
CCOC(=O)C1CCN(C(=O)c2cnn3c(C)cc(C)nc23)CC1	0.19	0.228	·	-2.1	1.5	-0.473	·	·	·
COc1ccc(N2CCN(S(=O)(=O)c3cccs3)CC2)cc1	5.02*	0.634	-19.3	4.3	5.7	-0.44	9608*	1628	i
COc1cc2c(cc1OC)/C(=C/C#N)NC(C)(C)C2	10.1*	-0.00703	·	3.1	-4.7	0.644	16360*	1644	+
Cc1cccc(OCC(=O)Nc2ccc3c(c2)OCO3)c1C	0.241	-0.00385	·	-2.6	-2.9	0.0696	·	·	·
Cc1ccc(CNC(=O)CN(Cc2ccccc2)S(C)(=O)=O)cc1	·	·	3.5	·	·	·	·	·	·
c1ccc(OCc2nnc3sc(-c4cccs4)nn23)cc1	6.41*	-0.0359	·	-4.9	-1.4	-0.222	15144*	1772	+
Cc1ccc(/C=C2\OC(=O)c3ccccc32)cc1	·	·	0.1	·	·	·	·	·	·
COC(=O)c1ccccc1NC(=O)c1ccco1	4.37*	0.922	-61.3	-10.8	-2.3	0.776	11880*	1664	+
SMILES	D1 allo mod	M1 antag	Htt clearance	SF-1 act	RORa activator	M1 ag	D1 PAM confirm	D1 ag no DA	Isoprot counter
COCCCNC(=O)c1cc2c(=O)n3cccc(C)c3nc2n(C(C)C)c1=N	0.00241	-0.499	-13.6	-3.0	-2.0	0.53	·	·	·
CCc1nnc(NC(=O)C2CCCN2S(=O)(=O)c2ccc(F)cc2)s1 (stereo unspecified)	0.261	0.514	9.5	-1.8	-10.3	0.278	·	·	·
Cn1cc(Cl)c(C(=O)N2CCN(c3ncccn3)CC2)n1	-0.796	0.776	13.9	-9.6	-12.6	0.409	·	·	·
O=C(CCOc1ccccc1)Nc1ccc(S(=O)(=O)N2CCCC2)cc1	0.742	0.102	·	1.6	-6.5	1.62	·	·	·
c1ccc(-c2cnnc(SCc3cn4cccnc4n3)n2)cc1	8.52*	-0.566	·	4.5	4.5	-0.365	14784*	1868	+
O=c1c(N2CCCCC2)coc2ccccc12	-0.125	0.105	·	·	·	0.597	·	·	·
CCOC(=O)c1c(NC(=O)CN2CCCCC2)sc2c1CCN(C(=O)OCC)C2	3.75*	-1.03	·	-9.9	-12.2	1.03	7072*	·	+
O=C1C(Cl)=C(NCC2CCCO2)C(=O)N1Cc1ccccc1 (stereo unspecified)	4.79*	1.55	-3.4	5.3	-4.5	-1.73	9896*	1724	i
O=C(Cc1cccs1)Nc1cccnc1	-0.847	-0.651	-9.9	9.4	-19.9	-1.18	·	·	·
Cc1ccc(-n2cnnn2)c2cccnc12	2.56*	0.00872	·	7.1	-11.8	-0.54	8320*	1580	i
O=C(Nc1nc(-c2ccccc2)cs1)C1CCCCN1S(=O)(=O)c1ccccc1 (stereo unspecified)	-0.946	-0.684	·	2.9	-6.7	0.394	·	·	·
O=C(CSc1nnc(C2COc3ccccc3O2)o1)N1CCOCC1 (stereo unspecified)	-0.768	·	·	-17.1	-12.6	·	·	·	·
O=C1CC(O)(C(F)(F)F)Oc2c1ccc1ccccc21 (stereo unspecified)	-0.77	-1.21	·	5.0	-4.5	8.37	·	·	·
CCOc1ccc2nc(SCC(=O)NC(=O)NCc3ccco3)[nH]c2c1	·	·	-1.4	·	·	·	·	·	·
COc1ccc2nc3oc(C(=O)N4CCN(c5cccc(Cl)c5)CC4)cc3cc2c1	3.59*	-0.344	-37.7	-5.7	6.9	0.888	5456	1484	i
C=CCn1c(SCC(=O)c2cc(C)n(C(C)COC)c2C)nc2sc(C)c(C)c2c1=O (stereo unspecified)	2.55	-0.0411	11.3	-4.2	-7.8	0.0378	·	·	·
Cc1ccc(=O)n(C(C(=O)NCc2ccco2)C(=O)c2ccc(F)cc2)c1 (stereo unspecified)	0.931	1.31	·	6.9	-6.1	-1.14	·	·	·
